Results published in ChEMBL document CHEMBL5058577, “EUbOPEN Chemogenomics Library 2 (Multiplex)” (2022).

System: HEK-293T
Assay: Multiplex assay against HEK293T
Type: toxicity, cell-based
Settings: human
Outline: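 Phenotypes for tubulin, mitochondrial mass and membrane permeability are expressed as per cents of healthy-nucleus cells. Cells were stained live at seeding with Hoechst33342, BioTracker Green Microtubule Cytoskeleton Dye, MitoTracker Red and Annexin V Alexa Fluor 680, then imaged after compound addition on a CQ1 microscope at 37°C and 5% CO2. Machine-learning gating in CellPathfinder separated Hoechst high-intensity objects from normal cells, divided normal cells by nuclear state (healthy, pyknosed, fragmented) and divided pyknosed cells into mitotic or apoptotic.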

[1] = 12 h, 1 µM, compound concentration 1 uM, replicate 1
[2] = 12 h, 1 µM, compound concentration 1 uM, replicate 2
[3] = 12 h, 10 µM, compound concentration 10 uM, replicate 1
[4] = 12 h, 10 µM, compound concentration 10 uM, replicate 2
[5] = 24 h, 1 µM, compound concentration 1 uM, replicate 1
[6] = 24 h, 1 µM, compound concentration 1 uM, replicate 2
[7] = 24 h, 10 µM, compound concentration 10 uM, replicate 1
[8] = 24 h, 10 µM, compound concentration 10 uM, replicate 2
[9] = 48 h, 1 µM, compound concentration 1 uM, replicate 1
[10] = 48 h, 1 µM, compound concentration 1 uM, replicate 2
[11] = 48 h, 10 µM, compound concentration 10 uM, replicate 1
[12] = 48 h, 10 µM, compound concentration 10 uM, replicate 2

## CNC[C@H](O)c1ccc(O)c(O)c1 [EPINEPHRINE]
[1]
  Population Apoptotic (%): 20%
  Population Fragmented Nuclei (%): 6%
  Population Healthy Nuclei (%): 81%
  Population Hoechst High Intensity Objects (%): 7%
  Population Membrane Permeable-Phenotype (%): 0%
  Population Mitochondria Different-Phenotype (%): 31%
  Population Mitotic Cells (%): 80%
  Population Normal (%): 92%
  Population Pyknosed Nuclei (%): 11%
  Population Tubulin-Different-Phenotype (%): 26%
[2]
  Population Apoptotic (%): 56%
  Population Hoechst High Intensity Objects (%): 6%
  Population Mitochondria Different-Phenotype (%): 65%
  Population Mitotic Cells (%): 43%
  Population Normal (%): 93%
  Population Tubulin-Different-Phenotype (%): 27%
[3]
  Population Apoptotic (%): 55%
  Population Fragmented Nuclei (%): 12%
  Population Healthy Nuclei (%): 75%
  Population Hoechst High Intensity Objects (%): 9%
  Population Membrane Permeable-Phenotype (%): 1%
  Population Mitochondria Different-Phenotype (%): 65%
  Population Mitotic Cells (%): 44%
  Population Normal (%): 90%
  Population Pyknosed Nuclei (%): 11%
  Population Tubulin-Different-Phenotype (%): 39%
[4]
  Population Apoptotic (%): 56%
  Population Fragmented Nuclei (%): 11%
  Population Healthy Nuclei (%): 61%
  Population Hoechst High Intensity Objects (%): 40%
  Population Membrane Permeable-Phenotype (%): 0%
  Population Mitochondria Different-Phenotype (%): 62%
  Population Mitotic Cells (%): 43%
  Population Normal (%): 59%
  Population Pyknosed Nuclei (%): 26%
  Population Tubulin-Different-Phenotype (%): 25%
[5]
  Population Apoptotic (%): 19%
  Population Fragmented Nuclei (%): 9%
  Population Healthy Nuclei (%): 80%
  Population Hoechst High Intensity Objects (%): 5%
  Population Membrane Permeable-Phenotype (%): 0%
  Population Mitochondria Different-Phenotype (%): 25%
  Population Mitotic Cells (%): 80%
  Population Normal (%): 94%
  Population Pyknosed Nuclei (%): 9%
  Population Tubulin-Different-Phenotype (%): 21%
[6]
  Population Apoptotic (%): 36%
  Population Hoechst High Intensity Objects (%): 7%
  Population Membrane Permeable-Phenotype (%): 1%
  Population Mitochondria Different-Phenotype (%): 41%
  Population Mitotic Cells (%): 63%
  Population Normal (%): 92%
  Population Pyknosed Nuclei (%): 10%
  Population Tubulin-Different-Phenotype (%): 18%
[7]
  Population Apoptotic (%): 50%
  Population Fragmented Nuclei (%): 13%
  Population Healthy Nuclei (%): 75%
  Population Hoechst High Intensity Objects (%): 8%
  Population Membrane Permeable-Phenotype (%): 0%
  Population Mitochondria Different-Phenotype (%): 50%
  Population Mitotic Cells (%): 50%
  Population Normal (%): 91%
  Population Pyknosed Nuclei (%): 11%
  Population Tubulin-Different-Phenotype (%): 36%
[8]
  Population Apoptotic (%): 80%
  Population Fragmented Nuclei (%): 11%
  Population Healthy Nuclei (%): 71%
  Population Hoechst High Intensity Objects (%): 39%
  Population Mitochondria Different-Phenotype (%): 43%
  Population Mitotic Cells (%): 19%
  Population Normal (%): 60%
  Population Pyknosed Nuclei (%): 17%
  Population Tubulin-Different-Phenotype (%): 25%
[9]
  Population Apoptotic (%): 16%
  Population Fragmented Nuclei (%): 11%
  Population Healthy Nuclei (%): 81%
  Population Hoechst High Intensity Objects (%): 3%
  Population Membrane Permeable-Phenotype (%): 1%
  Population Mitochondria Different-Phenotype (%): 13%
  Population Mitotic Cells (%): 83%
  Population Normal (%): 96%
  Population Pyknosed Nuclei (%): 7%
  Population Tubulin-Different-Phenotype (%): 9%
[10]
  Population Apoptotic (%): 35%
  Population Fragmented Nuclei (%): 12%
  Population Healthy Nuclei (%): 78%
  Population Mitochondria Different-Phenotype (%): 24%
  Population Mitotic Cells (%): 64%
  Population Pyknosed Nuclei (%): 8%
  Population Tubulin-Different-Phenotype (%): 15%
[11]
  Population Apoptotic (%): 33%
  Population Fragmented Nuclei (%): 21%
  Population Healthy Nuclei (%): 72%
  Population Hoechst High Intensity Objects (%): 3%
  Population Membrane Permeable-Phenotype (%): 0%
  Population Mitochondria Different-Phenotype (%): 25%
  Population Mitotic Cells (%): 66%
  Population Normal (%): 96%
  Population Pyknosed Nuclei (%): 5%
  Population Tubulin-Different-Phenotype (%): 11%
[12]
  Population Apoptotic (%): 69%
  Population Fragmented Nuclei (%): 17%
  Population Healthy Nuclei (%): 67%
  Population Hoechst High Intensity Objects (%): 21%
  Population Mitochondria Different-Phenotype (%): 34%
  Population Mitotic Cells (%): 30%
  Population Normal (%): 78%
  Population Pyknosed Nuclei (%): 14%
  Population Tubulin-Different-Phenotype (%): 13%
